B1: UDA (protein, UniProt P11218 24-372, looked up)
Lectin/endochitinase 1: QRCGSQGGGGTCPALWCCSIWGWCGDSEPYCGRTCENKCWSGERSDHRCGAAVGNPPCGQDRCCSVHGWCGGGNDYCSGSKCQYRCSSSVRGPRVALSGNSTANSIGNVVVTEPLFDQMFSHRKDCPSQGFYSYHSFLVAAESFPAFGTIGDVATRKREVAAFLAHISQATSGERSDVENPHAWGLCHINTTTVTENDFCTSSDWPCAAGKKYSPRGPIQLTHNFNYGLAGQAIGEDLIQNPDLVEKDPIISFKTALWFWMSQHDNKPSCHDIVLNANSAANRIPNKGVIGNIISRAFGHDDFAVRSSSIGFYKRYCDMLGVSYGHDLKYWFDNTPSSEFQRIQMRVAA

Key:
Assay type in all cases: cell-based
Punta Toro virus = experiment: microbe, parasite or virus in culture; settings: Vero, read-out: EC50 Punta Toro virus
Coxsackie virus B4 = experiment: microbe, parasite or virus in culture; settings: Enterovirus B, B4, HeLa, read-out: EC50 Coxsackie virus B4 visual CPE score
Vero cells = experiment: Cytotoxicity in uninfected cell cultures; settings: cell morphology
Outline: (§1)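 Uninfected cell cultures are exposed to serial dilutions of test compound in parallel with the virus cytopathicity assays. Cells are examined microscopically. Minimum cytotoxic concentration is the lowest concentration causing a microscopically detectable alteration of normal cell morphology.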

Sindbis virus = experiment: microbe, parasite or virus in culture; settings: Vero, read-out: EC50 Sindbis virus
HeLa cells = experiment: Cytotoxicity in uninfected cell cultures; settings: cell morphology
Outline: as §1

Para-influenza-3 virus = experiment: organism not typed; settings: Vero, read-out: EC50 Para-influenza-3 virus
Reovirus-1 = experiment: organism not typed; settings: Vero, read-out: EC50 Reovirus-1
Vaccinia virus = experiment: microbe, parasite or virus in culture; settings: Orthopoxvirus vaccinia, HEL, read-out: EC50 Vaccinia virus
[1] = tested on: Vesicular stomatitis virus; experiment: microbe, parasite or virus in culture; settings: HEL, read-out: EC50 Vesicular stomatitis virus
[2] = tested on: Herpes simplex virus-1 (KOS); experiment: microbe, parasite or virus in culture; settings: Human alphaherpesvirus 1, HEL, read-out: EC50 Herpes simplex virus-1 (KOS)
[3] = tested on: Herpes simplex virus-2 (G); experiment: microbe, parasite or virus in culture; settings: Human alphaherpesvirus 2, HEL, read-out: EC50 Herpes simplex virus-2 (G)
C. albicans and A. niger = experiment: Average antifungal activity; settings: average antifungal activity (pMICca + pMICan)/2
Aspergillus niger = experiment: MIC by tube dilution method; settings: observed, A. niger, 25 °C 7 d
Staphylococcus aureus = experiment: MIC by tube dilution method; settings: observed, S. aureus, 37 °C 24 h
S. aureus = experiment: Minimum bactericidal concentration; settings: static when MBC 3-fold higher than MIC
Feline Herpes virus = experiment: organism not typed; settings: for EC50: CRFK, read-out: EC50 Feline Corona Virus
Candida albicans = experiment: MIC by tube dilution method; settings: observed, C. albicans, 37 °C 48 h
Bacillus subtilis = experiment: MIC by tube dilution method; settings: observed, B. subtilis, 37 °C 24 h
Outline: (§2)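 Test compound is diluted in double strength nutrient broth (I.P.) by tube dilution, with ciprofloxacin as reference. Samples incubated at 37 °C for 24 h. MIC is the lowest concentration inhibiting microbial growth, transformed into pMIC for analysis.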

[4] = tested on: S. aureus, B. subtilis and E. coli; experiment: Average antibacterial activity; settings: average antibacterial activity (pMICsa + pMICbs + pMICec)/3
[5] = tested on: S. aureus, B. subtilis, E. coli, C. albicans and A. niger; experiment: Average antimicrobial activity; settings: mean of five pMIC values
HEL cells = experiment: Cytotoxicity in uninfected cell cultures; settings: microscopically detectable alteration of cell morphology
Outline: as §1

Escherichia coli = experiment: MIC by tube dilution method; settings: observed, E. coli, 37 °C 24 h
Outline: as §2

B. subtilis = experiment: Minimum bactericidal concentration; settings: static when MBC 3-fold higher than MIC
[6] = tested on: Feline Corona virus (FIPV); settings: CRFK cell cultures, MTS assay

Molecule | Minimum cytotoxic concentration (Vero cells) | Cytotoxicity Minimum cytotoxic concentration (HeLa cells) | EC50 (Para-influenza-3 virus) | EC50 (Reovirus-1) | EC50 (Vaccinia virus) | EC50 [1] | pMICaf (C. albicans and A. niger) | pMICan (Aspergillus niger) | pMICsa (Staphylococcus aureus) | EC50 (Feline Herpes virus) | pMICca (Candida albicans) | pMICbs (Bacillus subtilis) | pMICab [4] | pMICam [5] | Minimum cytotoxic concentration (HEL cells) | pMICec (Escherichia coli) | other results
Nc1ncnc2c1ncn2C[C@H](O)CO [(S)-DHPA] | >250 µM | >250 µM | > 250 µM | > 250 µM | – | – | – | – | – | – | – | – | – | – | – | – | EC50 (Punta Toro virus): > 250 µM; EC50 (Coxsackie virus B4): > 250 µM; EC50 (Sindbis virus): > 250 µM
O=c1[nH]c(=O)n([C@H]2C[C@H](O)[C@@H](CO)O2)cc1/C=C/Br [Brivudin] | – | – | – | – | 112 µM | > 250 µM | – | – | – | – | – | – | – | – | – | – | –
Nc1ccn(C[C@@H](CO)OCP(=O)(O)O)c(=O)n1 [Cidofovir] | – | – | – | – | > 250 µM | > 250 µM | – | – | – | – | – | – | – | – | – | – | EC50 [2]: 0.4 µM; EC50 [3]: 0.2 µM
Cc1ccccc1C(=O)n1c(-c2ccc(S(=O)(=O)O)cc2)nc2ccccc21 [Compound 10] | >100 µg/mL | >100 µg/mL | > 100 µg/mL | > 100 µg/mL | – | – | 1.35 | 1.20 | 2.10 | > 100 µg/mL | 1.50 | 2.10 | 2.10 | 1.80 | >100 µg/mL | 2.10 | bacteriostatic/bactericidal action against S. aureus (S. aureus): active bacteriocidal agents
Cc1ccc(C(=O)n2c(-c3ccc(S(=O)(=O)O)cc3)nc3ccccc32)cc1 [Compound 11] | >100 µg/mL | >100 µg/mL | > 100 µg/mL | > 100 µg/mL | – | – | 1.20 | 0.89 | 2.10 | > 100 µg/mL | 1.50 | 1.95 | 2.05 | 1.71 | >100 µg/mL | 2.10 | bacteriostatic/bactericidal action against B. subtilis (B. subtilis): active bacteriocidal agents
CCCCC(=O)n1c(-c2ccc(S(=O)(=O)O)cc2)nc2ccccc21 [Compound 17] | >100 µg/mL | >100 µg/mL | > 100 µg/mL | > 100 µg/mL | – | – | 1.31 | 1.16 | 1.76 | > 100 µg/mL | 1.46 | 1.76 | 1.76 | 1.58 | >100 µg/mL | 1.76 | bacteriostatic/bactericidal action against B. subtilis (B. subtilis): active bacteriocidal agents; bacteriostatic/bactericidal action against S. aureus (S. aureus): active bacteriocidal agents
CCCCCCCCCCCCCCCC(=O)n1c(-c2ccc(S(=O)(=O)O)cc2)nc2ccccc21 [Compound 19] | >100 µg/mL | >100 µg/mL | > 100 µg/mL | > 100 µg/mL | – | – | 1.61 | 1.61 | 2.23 | > 100 µg/mL | 1.61 | 2.23 | 2.02 | 1.86 | >100 µg/mL | 1.61 | –
Cc1ccc(S(=O)(=O)n2c(-c3ccc(S(=O)(=O)O)cc3)nc3ccccc32)cc1 [Compound 20] | >100 µg/mL | >100 µg/mL | > 100 µg/mL | > 100 µg/mL | – | – | 1.39 | 1.23 | 1.84 | > 100 µg/mL | 1.54 | 1.84 | 1.74 | 1.60 | >100 µg/mL | 1.54 | EC50 (Sindbis virus): > 100 µg/mL
Nc1nc(O)c2ncn(COC(CO)CO)c2n1 [Ganciclovir] | – | – | – | – | > 100 µM | > 100 µM | – | – | – | – | – | – | – | – | >100 µM | – | EC50 [2]: 0.03 µM; EC50 [3]: 0.03 µM
NC(=O)c1ncn([C@@H]2O[C@H](CO)[C@@H](O)[C@H]2O)n1 [Ribavirin] | >250 µM | >250 µM | 95 µM | – | 10 µM | > 250 µM | – | – | – | – | – | – | – | – | >250 µM | – | EC50 [2]: 1 µM; EC50 (Sindbis virus): > 250 µM; EC50 [3]: 2 µM
B1 | – | – | – | – | – | – | – | – | – | – | – | – | – | – | – | – | EC50 Feline Corona Virus (Feline Herpes virus; CRFK cell cultures, MTS assay): 0.4 µg/mL; EC50 Feline Herpes Virus (FIPV) [6]: 1.5 µg/mL

Source: paper PMC7115694 (European Journal of Medicinal Chemistry, 2010)
